Source: ChEMBL document CHEMBL1126651, “Synthesis and biological evaluation of 1-[1-(2-benzo[b]thienyl)cyclohexyl]piperidine homologues at dopamine-uptake and phencyclidine- and sigma-binding sites” (J Med Chem, 1993)

Legend:
[1] = molecular target: T1, Sodium-dependent dopamine transporter (Rattus norvegicus, UniProt P23977); assay: Displacement of [3H]BTCP (1-[1-(2-benxo[b]thienyl)cyclohexyl]piperidine) from rat forebrain dopamine transporter
Summary of the method: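 Rat forebrain membranes (40000 g pellet) in 0.32 M sucrose/10 mM Tris·HCl pH 7.4. 0.4-0.6 nM [3H]BTCP incubated with test compound in 50 mM Na phosphate buffer, pH 7.4, for 90 min on ice. Nonspecific binding with 10 µM BTCP. Filtration, then scintillation counting. Six concentrations in triplicate, duplicate experiments on different preparations. IC50 taken as 50% inhibition of total binding.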

[2] = molecular target: T1, Sodium-dependent dopamine transporter; assay: Inhibition of [3H]cocaine binding to rat forebrain […]
Summary of the method: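 Rat forebrain membranes washed in 0.25 M sucrose/10 mM Na2HPO4 pH 7.4. […] Filtration with ice-cold saline wash, then scintillation counting. Six concentrations in triplicate, duplicate experiments on different preparations. IC50 taken as 50% inhibition of total binding.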

Glutamate NMDA receptor [3] = assay: Binding affinity of compound at site labelled by [3H]TCP in guinea pig brain homogenates; format: tissue-based
Rattus norvegicus [4] = organism: Rattus norvegicus; assay: (§1) Compound is evaluated for [3H]dopamine uptake inhibition in rat forebrain; format: functional
[5] = Ratio of IC50 of [3H]cocaine to that of dopamine; format: functional
Glutamate NMDA receptor [6] = assay: Ability to displace [3H]-TCP from rat brain homogenate; format: tissue-based
Glutamate NMDA receptor [7] = assay: Ability of compound to displace [3H]TCP from rat brain homogenates; format: tissue-based
Rattus norvegicus [8] = organism: Rattus norvegicus; assay: as §1

T1 sequence (P23977 whole entry): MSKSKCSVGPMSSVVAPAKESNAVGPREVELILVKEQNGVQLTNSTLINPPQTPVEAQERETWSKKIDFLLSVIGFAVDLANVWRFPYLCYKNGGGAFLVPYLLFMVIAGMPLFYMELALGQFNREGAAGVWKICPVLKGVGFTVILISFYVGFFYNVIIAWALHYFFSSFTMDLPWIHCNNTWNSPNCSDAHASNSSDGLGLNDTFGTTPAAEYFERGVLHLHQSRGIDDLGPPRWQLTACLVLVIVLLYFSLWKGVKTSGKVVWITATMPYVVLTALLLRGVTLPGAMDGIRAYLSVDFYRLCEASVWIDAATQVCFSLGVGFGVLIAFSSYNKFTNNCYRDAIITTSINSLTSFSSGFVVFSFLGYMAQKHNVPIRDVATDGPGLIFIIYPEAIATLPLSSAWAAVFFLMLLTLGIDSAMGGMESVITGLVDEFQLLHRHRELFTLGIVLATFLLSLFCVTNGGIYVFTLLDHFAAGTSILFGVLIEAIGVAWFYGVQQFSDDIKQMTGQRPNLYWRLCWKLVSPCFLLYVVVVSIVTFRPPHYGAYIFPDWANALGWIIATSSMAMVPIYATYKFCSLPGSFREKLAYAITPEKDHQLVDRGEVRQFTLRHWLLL

SMILES	IC50 [1] [nM]	IC50 [2] [nM]	Ki (Glutamate NMDA receptor [3]) [nM]	IC50 (Rattus norvegicus [4]) [nM]	Ratio [5]	Ki (Glutamate NMDA receptor [6]) [nM]	Ki (Glutamate NMDA receptor [7]) [nM]	IC50 (Rattus norvegicus [8]) [nM]
NC1(c2cc3ccccc3s2)CCCCC1	123	684	> 10000	78	8.8			
c1ccc2sc(C3(N4CCCCCC4)CCCCC3)cc2c1	18	36	> 10000	43	0.84			
c1ccc2sc(C3(N4CCCCC4)CCCCC3)cc2c1	0.66	41		9	4.6	> 10000		
c1ccc2sc(C3(N4CCCC4)CCCC3)cc2c1	13	26	> 10000	19	1.4			
NC1(c2cc3ccccc3s2)CCCCCC1	416	1340		550	2.4		> 10000	
c1ccc2sc(C3(N4CCCCC4)CCCCCC3)cc2c1	19	111		55	2		> 10000	
c1ccc2sc(C3(N4CCCCCC4)CCCC3)cc2c1	21	62	> 10000	132	0.47			
c1ccc2sc(C3(N4CCCC4)CCCCCC3)cc2c1	13	52		27	1.9		> 10000	
c1ccc2sc(C3(N4CCCCCC4)CCCCCC3)cc2c1	67	386		252	1.5		> 10000	
c1ccc2sc(C3(N4CCCCC4)CCCC3)cc2c1	15	76	> 10000	24	3.2			
c1ccc2sc(C3(N4CCCC4)CCCCC3)cc2c1	6.7	12	> 10000	11	1.1			
COC(=O)[C@H]1[C@@H](OC(=O)c2ccccc2)C[C@@H]2CC[C@H]1N2C [COCAINE]								138
NC1(c2cc3ccccc3s2)CCCC1	630	933		148	6.3		> 10000	
